Key:
[1] = biological target: Human immunodeficiency virus type 1 integrase (Human immunodeficiency virus 1, UniProt Q7ZJM1); assay: Inhibition of HIV1 integrase strand transfer activity
[2] = Clearance in Sprague-Dawley rat at 1 mg/kg, iv after 4 hrs; type: ADME, organism-based; conditions: in vivo
How it was run: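 Male Sprague-Dawley rats given 1 mpk IV in PEG400/ethanol (90:10); blood sampled at 5 and 30 min and 1, 2 and 4 h post-dose; clearance from plasma profile.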

[3] = Aqueous solubility of the compound; type: physicochemical
How it was run: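 Aqueous solubility measured at pH 2.3, 6.1, 7.3 and 8.5, in µg/mL.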

Human immunodeficiency virus type 1 integrase, sequence (Q7ZJM1 whole entry): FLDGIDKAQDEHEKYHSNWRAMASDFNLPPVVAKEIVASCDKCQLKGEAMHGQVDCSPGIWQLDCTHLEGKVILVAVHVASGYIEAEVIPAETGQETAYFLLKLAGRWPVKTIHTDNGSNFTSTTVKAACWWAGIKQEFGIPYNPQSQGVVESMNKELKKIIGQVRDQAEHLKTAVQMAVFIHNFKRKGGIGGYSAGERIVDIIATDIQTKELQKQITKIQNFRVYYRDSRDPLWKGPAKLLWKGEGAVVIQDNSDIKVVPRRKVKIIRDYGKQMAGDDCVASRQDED

| IC50 [1] | clearance [2] | solubility [3] | SMILES |
| --- | --- | --- | --- |
| 11 nM | 22 mL/min/kg |  | CNC(=O)c1cc(F)ccc1CNC(=O)c1nc2n(c(=O)c1O)CCOC2(C)C |
| 4 nM | 46 mL/min/kg | ≤ 5 µg/mL | CS(=O)(=O)c1cc(F)ccc1CNC(=O)c1nc2n(c(=O)c1O)CCCC21CCCC1 |

— ChEMBL document CHEMBL4118197, “The discovery and preclinical evaluation of BMS-707035, a potent HIV-1 integrase strand transfer inhibitor” (Bioorg Med Chem Lett, 2018)
